Several values for one entry are separate records, joined by “and”; a condition that tells them apart may be missing. Equal values may be shown once.
How the values were obtained:
Mus musculus [1] = organism: Mus musculus; test: Radio activity of [3H]-l in mice liver on day 1; format: functional
Summary of the method: (§1)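 Male CD-1 mice (~35 g, n=10 per group) received apomorphine 30 mg/kg with [3H]-apomorphine (0.153 mCi/kg) ip, once or daily for 14 days. Killed 24 h after the last dose; GI tract (with contents or washed with distilled water), liver and kidney (rinsed of blood) and skeletal tissue taken. Radioactivity given as % of total dose; skeletal tissue as % dose/g wet weight.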

Mus musculus [2] = organism: Mus musculus; test: Radio activity of [3H]-l in washed mice GI tract on 14 days; format: functional, Gastrointestinal tract; summary of the method: as §1
Sus scrofa [3] = organism: Sus scrofa; test: Percentage binding to swine plasma proteins a t0.01 ug/mL concentration of the compound; format: cell-free
Summary of the method: (§2)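 Plasma came from male Sprague-Dawley rats (~450 g, ether, vena cava blood, lithium heparin) or from six mature female swine (jugular catheter, heparinized). It was spiked with 1-HCl (10 ng–50 µg/mL) containing 0.5 mCi/mL [³H]-1. Samples were ultrafiltered as for human plasma, and the ultrafiltrate was analysed by HPLC peak-collection LSC. N = 4.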

Albumin [4] = molecular target: T1, Albumin (Bos taurus, UniProt P02769); test: (§3) Covalent binding of compound to serum albumin after 1 hr when the level of [8,9-3H2]-1is 2.6 dpm *10e6; conditions: cattle
Summary of the method: (§4)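 BSA (32 mg) with 2 mg apomorphine HCl hemihydrate plus tritiated [8,9-3H2]apomorphine at the level stated, in pH 7.4 phosphate buffer, 2.1 mL total, incubated 1 h. Incubates were extracted twice with ethyl acetate. Protein-bound radioactivity was measured by LSC after one of three workups: perchloric acid precipitation with repeated trifluoroacetic acid-ethanol washes; Sephadex G-25 gel filtration in 1% sodium lauryl sulfate buffer; or 4-day dialysis.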

Mus musculus [5] = organism: Mus musculus; test: Ratio of accumulation of radioactivity from 14 to 1 day in cerebellum; format: functional
Summary of the method: (§5)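 Male CD-1 mice (~35 g, 10 per group) received 1 at 30 mg/kg ip with [³H]-1 (0.153 mCi/kg), once or daily for 14 days, with free access to food and water. At 24 h after the last dose, plasma (infraorbital sinus), brain regions, kidney, liver and GI tract were taken for radioactivity counting. The accumulation ratio is radioactivity after 14 doses divided by radioactivity after 1 dose.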

Mus musculus [6] = organism: Mus musculus; test: Radio activity of [3H]-l in washed mice GI tract on day 1; format: functional, Gastrointestinal tract; summary of the method: as §1
Mus musculus [7] = organism: Mus musculus; test: Percentage of covalently bound total in forebrain without striatum of mouse; format: functional
Summary of the method: (§6)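 Male CD-1 mice (~35 g, n=10) given apomorphine 30 mg/kg with [3H]-apomorphine (0.153 mCi/kg) ip daily for 14 days, killed 24 h after the last dose. Plasma from infraorbital sinus; brain split into striatum, cerebellum, forebrain without striatum. Protein-bound radioactivity expressed as µg/g protein (albumin equivalent; plasma µg/mL) and as % of total tissue radioactivity.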

Mus musculus [8] = organism: Mus musculus; test: Radio activity accumulation in extractable reactivity in plasma brain (Excreatable reactivity) on 14 days; format: functional
Summary of the method: (§7)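 Male CD-1 mice (~35 g, n=10 per group) given apomorphine 30 mg/kg fortified with [3H]-apomorphine (0.153 mCi/kg) ip, either once or daily for 14 days. Sampled 24 h after the last dose: plasma from infraorbital sinus (extractable and nonextractable radioactivity) and brain regions (striatum, cerebellum, forebrain without striatum). Radioactivity expressed as µg apomorphine equivalent per mL or per g […].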

Sus scrofa [9] = organism: Sus scrofa; test: Percentage binding to swine plasma proteins at 10.0 ug/mL concentration of the compound; format: cell-free; summary of the method: as §2
Sus scrofa [10] = organism: Sus scrofa; test: Percentage binding to swine plasma proteins at 0.10 ug/mL concentration of the compound; format: cell-free; summary of the method: as §2
Mus musculus [11] = organism: Mus musculus; test: Radio activity covalently bound to striatum of mouse brain; format: functional; summary of the method: as §6
Sus scrofa [12] = organism: Sus scrofa; test: Percentage binding to swine plasma proteins at 5.0 ug/mL concentration of the compound; format: cell-free; summary of the method: as §2
Albumin [13] = molecular target: T1, Albumin; test: Covalent binding of compound to serum albumin after 1 hr when the level of [8,9-3H2]-1is 2.0 dpm *10e6; conditions: cattle; summary of the method: as §4
Mus musculus [14] = organism: Mus musculus; test: Ratio of accumulation of radioactivity from 14 to 1 day in plasma contents; format: functional; summary of the method: as §5
Mus musculus [15] = organism: Mus musculus; test: Ratio of accumulation of radioactivity from 14 to 1 day in kidney; format: functional; summary of the method: as §5
Homo sapiens [16] = organism: Homo sapiens; test: Percentage binding to human plasma proteins was determined by collecting HPLC eluate at 0.10 micro g/ml concentration of compound 1 in plasma; format: cell-free
Summary of the method: (§8)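 Fresh plasma from fasted healthy human volunteers was spiked with 1-HCl plus [³H]-1 tracer. It was incubated 10 min at 37 °C and ultrafiltered through YMT membranes (1000g, 5 min, 37 °C). Ultrafiltrate was acidified with pH 3.0 acetate buffer containing carrier 1-HCl, argon-flushed and frozen at -15 °C. Phenyl-column HPLC was read by peak-eluate collection LSC, UV peak area, or radiochemical detection. % bound was calculated from total vs ultrafiltrate using a plasma water fraction of 0.93.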

Rattus norvegicus [17] = organism: Rattus norvegicus; test: Percentage binding to rat plasma proteins at 0.01 ug/mL concentration of the compound; format: cell-free; summary of the method: as §2
Sus scrofa [18] = organism: Sus scrofa; test: Percentage binding to swine plasma proteins at 100 ug/mL concentration of the compound; format: cell-free
Albumin [19] = molecular target: T1, Albumin; test: as §3; conditions: cattle; summary of the method: as §4; remark: listed apart in the source
Mus musculus [20] = organism: Mus musculus; test: Percentage of covalently bound total in plasma of mouse; format: functional; summary of the method: as §6
Mus musculus [21] = organism: Mus musculus; test: Ratio of accumulation of radioactivity from 14 to 1 day in striatum; format: functional; summary of the method: as §5
Albumin [22] = molecular target: T1, Albumin; test: Covalent binding of compound to serum albumin after 1 hr when the level of [8,9-3H2]-1is 2.7 dpm *10e6 expressed as mol of drug/mol of serum albumin; conditions: cattle; summary of the method: as §4
Rattus norvegicus [23] = organism: Rattus norvegicus; test: Percentage binding to rat plasma proteins at 0.10 ug/mL concentration of the compound; format: cell-free; summary of the method: as §2
Mus musculus [24] = organism: Mus musculus; test: Ratio of accumulation of radioactivity from 14 to 1 day in washed gastro intestinal track; format: functional; summary of the method: as §5
Mus musculus [25] = organism: Mus musculus; test: Ratio of accumulation of radioactivity from 14 to 1 day in GI tract with its contents; format: functional, Gastrointestinal tract; summary of the method: as §5
Rattus norvegicus [26] = organism: Rattus norvegicus; test: Percentage binding to rat plasma proteins at 1 ug/mL concentration of the compound; format: cell-free; summary of the method: as §2
Mus musculus [27] = organism: Mus musculus; test: Radio activity accumulation in nonextractable radioactivity in striatum (Excreatable reactivity) on 14 days; format: functional; summary of the method: as §7
Albumin [28] = molecular target: T1, Albumin; test: Covalent binding of compound to serum albumin after 1 hr when the level of [8,9-3H2]-1is 2.6 dpm *10e6 expressed as mol of drug/mol of serum albumin; conditions: cattle; summary of the method: as §4
Mus musculus [29] = organism: Mus musculus; test: Ratio of accumulation of radioactivity from 14 to 1 day in skeletal tissue (%dose/g of wet wt); format: functional; summary of the method: as §5
Mus musculus [30] = organism: Mus musculus; test: Radio activity accumulation in nonextractable radioactivity in plasma brain striatum (Excreatable reactivity) on day 1; format: functional; summary of the method: as §7
Mus musculus [31] = organism: Mus musculus; test: Radio activity of [3H]-l in mice kidney on day 1; format: functional; summary of the method: as §1
Mus musculus [32] = organism: Mus musculus; test: Radio activity of [3H]-l in mice GI tract with its contents on day 1; format: functional, Gastrointestinal tract; summary of the method: as §1
Mus musculus [33] = organism: Mus musculus; test: Radio activity of [3H]-l in mice liver on 14 days; format: functional; summary of the method: as §1
Albumin [34] = molecular target: T1, Albumin; test: Covalent binding of compound to serum albumin after 1 hr when the level of [8,9-3H2]-1is 2.3 dpm *10e6 expressed as mol of drug/mol of BSA; conditions: cattle; summary of the method: as §4
Homo sapiens [35] = organism: Homo sapiens; test: Percentage binding to human plasma proteins was determined by measuring HPLC peak with radiochemical detection at 1.0 micro g/ml concentration in plasma; format: cell-free; summary of the method: as §8

T1 sequence (P02769 whole entry): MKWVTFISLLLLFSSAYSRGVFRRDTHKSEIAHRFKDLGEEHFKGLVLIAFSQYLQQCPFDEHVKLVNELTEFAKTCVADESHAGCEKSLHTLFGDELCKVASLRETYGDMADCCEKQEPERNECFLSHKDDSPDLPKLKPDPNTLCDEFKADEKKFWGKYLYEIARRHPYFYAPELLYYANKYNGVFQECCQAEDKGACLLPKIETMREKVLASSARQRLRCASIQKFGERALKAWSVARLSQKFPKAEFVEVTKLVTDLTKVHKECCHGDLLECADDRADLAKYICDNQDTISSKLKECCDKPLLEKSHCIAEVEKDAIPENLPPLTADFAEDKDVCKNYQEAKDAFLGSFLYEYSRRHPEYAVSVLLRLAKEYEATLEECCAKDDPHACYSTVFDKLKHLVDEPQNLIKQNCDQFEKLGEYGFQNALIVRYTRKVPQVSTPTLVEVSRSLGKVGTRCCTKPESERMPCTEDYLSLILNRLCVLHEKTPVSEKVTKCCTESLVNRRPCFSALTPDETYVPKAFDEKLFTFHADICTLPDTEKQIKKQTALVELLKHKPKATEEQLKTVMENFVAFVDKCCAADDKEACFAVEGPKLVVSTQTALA

## CN1CCc2cccc3c2[C@H]1Cc1ccc(O)c(O)c1-3 [APOMORPHINE]
Mus musculus [1]
  Amount: 0.38%
Mus musculus [2]
  Amount: 0.558%
Sus scrofa [3]
  Binding: 94.8%
Albumin [4]
  Binding: 9063 dpm mg-1
Mus musculus [5]
  Ratio: 2.9
Mus musculus [6]
  Amount: 0.065%
Mus musculus [7]
  Binding: 1.62%
Mus musculus [8]
  Accumulation: 1.42 µg/mL
Sus scrofa [9]
  Binding: 86.8%
Sus scrofa [10]
  Binding: 93%
Mus musculus [11]
  Binding: 0.94 µg/g
Sus scrofa [12]
  Binding: 90.4%
Albumin [13]
  Binding: 4848 dpm mg-1
Mus musculus [14]
  Ratio: 2.6
Mus musculus [15]
  Ratio: 3.1
Homo sapiens [16]
  Binding: 97.8%
Rattus norvegicus [17]
  Binding: 91.3%
Sus scrofa [18]
  Binding: 85.7%
Albumin [19]
  Binding: 8238 dpm mg-1 and 9938 dpm mg-1
Mus musculus [20]
  Binding: 2.88%
Mus musculus [21]
  Ratio: 2.7
Albumin [22]
  Binding: 4 M of drug (M of BSA)-1 and 5.9 M of drug (M of BSA)-1
Rattus norvegicus [23]
  Binding: 90.4%
Mus musculus [24]
  Ratio: 9.7
Mus musculus [25]
  Ratio: 2.7
Rattus norvegicus [26]
  Binding: 90.4%
Mus musculus [27]
  Accumulation: 56.9 µg/g
Albumin [28]
  Binding: 4 M of drug (M of BSA)-1 and 4.8 M of drug (M of BSA)-1 and 4.4 M of drug (M of BSA)-1
Mus musculus [29]
  Ratio: 1.6
Mus musculus [30]
  Accumulation: 21.4 µg/g
Mus musculus [31]
  Amount: 0.107%
Mus musculus [32]
  Amount: 1.48%
Mus musculus [33]
  Amount: 0.99%
Albumin [34]
  Binding: 3.4 M of drug (M of BSA)-1
Homo sapiens [35]
  Binding: 94.9%

From ChEMBL document CHEMBL1122996, “Interactions of apomorphine with serum and tissue proteins” (J Med Chem, 1985)
